Results as given in ChEMBL document CHEMBL4145684 (J Med Chem, 2018).
Values belong to the compound of their own block, whether it stands above or below them. Activity calls are given as the source filed them. The rule behind the calls is not given here.

Key:
MCF7 [1] = assay: Antiproliferative activity against human MCF7 cells assessed as reduction in cell proliferation in RPMI containing 10% FBS incubated for 5 days by Cell-titer-Glo assay; format: functional, cell-based; settings: MCF7, 120 h
Method in brief: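 MCF-7 cells, 640/well in RPMI with 10% FBS and 20 mM HEPES, adhered overnight; 10-point 1:5 dilution series (10–0.000005 µM final) for 5 days. CellTiter-Glo luminescence, cell-free medium background subtracted, percent viability vs untreated cells; n ≥ 3.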

Estrogen receptor [2] = biological target: T1, Estrogen receptor (Homo sapiens, UniProt P03372); assay: Induction of ERalpha degradation in human MCF7 cells in phenol red free RPMI medium containing 5% charcoal dextran-treated FBS incubated for 4 hrs by SP1 and anti-ER rabbit monocolnal antibody based in-cell Western assay
T1 sequence (P03372 whole entry): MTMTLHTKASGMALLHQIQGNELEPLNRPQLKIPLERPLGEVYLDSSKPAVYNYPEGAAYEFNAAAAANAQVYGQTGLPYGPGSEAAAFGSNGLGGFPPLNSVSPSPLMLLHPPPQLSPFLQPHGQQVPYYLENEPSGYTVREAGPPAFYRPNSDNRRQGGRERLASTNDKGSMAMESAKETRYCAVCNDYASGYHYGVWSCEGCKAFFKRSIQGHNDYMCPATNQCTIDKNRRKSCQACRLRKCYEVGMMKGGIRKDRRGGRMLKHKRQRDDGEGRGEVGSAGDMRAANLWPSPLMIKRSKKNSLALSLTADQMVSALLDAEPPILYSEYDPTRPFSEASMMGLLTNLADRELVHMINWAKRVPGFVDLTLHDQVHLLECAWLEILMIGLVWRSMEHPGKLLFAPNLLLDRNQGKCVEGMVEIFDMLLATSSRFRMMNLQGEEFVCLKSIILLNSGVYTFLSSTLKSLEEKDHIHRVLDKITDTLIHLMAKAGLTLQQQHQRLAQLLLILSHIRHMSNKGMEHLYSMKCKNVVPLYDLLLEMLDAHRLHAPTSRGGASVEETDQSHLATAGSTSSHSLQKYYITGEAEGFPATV

[3] = AUC in mouse at 10 mg/kg, po; format: ADME, organism-based; settings: in vivo
Method in brief: (§1)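 Mouse or rat PK: single intravenous dose 3 mg/kg or oral dose 10 mg/kg, vehicle PEG400/PVP/Tween 80/0.5% CMC in water (9:0.5:0.5:90).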

Rattus norvegicus [4] = assay: Reduction in uterine wet weight in ethynyl estradiol-stimulated CD-IGS rat at 1 mg/kg, po dosed daily for 3 days by gavage followed 15 mins later by 0.1 mg/kg, po ethynyl estradiol and measured 24 hrs after last dose by immature rat uterine wet weight assay; format: functional
Method in brief: (§2)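 Female immature CD-IGS rats, 21 days old on arrival; oral gavage of vehicle or compound daily for 3 days, ethynyl estradiol 0.1 mg/kg orally 15 min after each dose. Day 4, 24 h post-dose, plasma taken, then uterus removed and weighed. Reduction = 100 x (VehicleEE – Cpd)/(VehicleEE – Vehicle).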

[5] = Cmax in rat at 10 mg/kg, po; format: ADME, organism-based; design: dose 10 mg/kg, route oral; settings: in vivo; method in brief: as §1
[6] = Cmax in mouse at 10 mg/kg, po; format: ADME, organism-based; design: dose 10 mg/kg, route oral; settings: in vivo; method in brief: as §1
[7] = Oral bioavailability in rat at 10 mg/kg; format: ADME, organism-based; settings: in vivo; method in brief: as §1
[8] = Clearance in rat at 3 mg/kg, iv; format: ADME, organism-based; settings: in vivo; method in brief: as §1
[9] = Volume of distribution at steady state in mouse at 3 mg/kg, iv; format: ADME, organism-based; settings: in vivo, read-out: Vdss; method in brief: as §1
Estrogen receptor [10] = biological target: T1, Estrogen receptor; assay: Binding affinity to ERalpha (unknown origin)
MCF7 [11] = assay: Antitumor activity against human MCF7 cells xenografted in nu/nu mouse model of tamoxifen-resistant breast cancer xenograft implanted with 17beta-estradiol time release pellets assessed as reduction tumor volume at 60 mg/kg, po qd for 4 weeks; format: functional, organism-based
Method in brief: (§3)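 Female nu/nu mice with 0.72 mg 60-day 17β-estradiol pellets bearing MCF-7 tumors, pretreated with oral tamoxifen citrate; at ~150-250 mm3 (mean 200 mm3) randomized, tamoxifen stopped, then dosed daily for 4 weeks; tumor volume (length x width2/2) and body weight twice weekly.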

[12] = Clearance in mouse at 3 mg/kg, iv; format: ADME, organism-based; settings: in vivo; method in brief: as §1
MCF7 [13] = assay: Antitumor activity against human MCF7 cells xenografted in nu/nu mouse model of tamoxifen-sensitive breast cancer xenograft implanted with 17beta-estradiol time release pellets assessed as reduction tumor volume at 6 mg/kg, po qd for 4 weeks; format: functional, organism-based
[14] = Volume of distribution at steady state in rat at 3 mg/kg, iv; format: ADME, organism-based; settings: in vivo, read-out: Vdss; method in brief: as §1
[15] = AUC (0 to infinity) in mouse at 10 mg/kg, po; format: ADME, organism-based; design: dose 10 mg/kg, route oral, time infinity; settings: in vivo
[16] = Half life in mouse at 3 mg/kg, iv; format: ADME, organism-based; settings: in vivo; method in brief: as §1
[17] = AUC (0 to infinity) in rat at 10 mg/kg, po; format: ADME, organism-based; design: dose 10 mg/kg, route oral, time infinity; settings: in vivo
[18] = Half life in rat at 3 mg/kg, iv; format: ADME, organism-based; settings: in vivo; method in brief: as §1
Rattus norvegicus [19] = assay: In-vivo inverse agonist activity at ERalpha in CD-IGS rat assessed as reduction in uterine wet weight at 10 mg/kg, po dosed daily for 3 days by gavage and measured 24 hrs after last dose by immature rat uterine wet weight assay relative to basal level; format: functional, organism-based
Method in brief: (§4)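 Immature CD-IGS rats given compound orally for 3 days without ethynyl estradiol (agonist mode); on day 4, 24 h after dosing, uterus removed and weighed; wet weight normalized to total body weight.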

Rattus norvegicus [20] = assay: Reduction in uterine wet weight in ethynyl estradiol-stimulated CD-IGS rat at 10 mg/kg, po dosed daily for 3 days by gavage followed 15 mins later by 0.1 mg/kg, po ethynyl estradiol and measured 24 hrs after last dose by immature rat uterine wet weight assay; format: functional; method in brief: as §2
[21] = AUC in human MCF7 cells xenografted nu/nu mouse implanted with 17beta-estradiol time release pellets dosed orally once daily for 4 weeks; format: ADME, organism-based; settings: in vivo, po
[22] = Oral bioavailability in mouse at 10 mg/kg; format: ADME, organism-based; settings: in vivo; method in brief: as §1
MCF7 [23] = assay: Antitumor activity against human MCF7 cells xenografted in nu/nu mouse model of tamoxifen-resistant breast cancer xenograft implanted with 17beta-estradiol time release pellets assessed as reduction tumor volume at 120 mg/kg, po qd for 4 weeks; format: functional, organism-based; method in brief: as §3
Rattus norvegicus [24] = assay: Reduction in uterine wet weight in ethynyl estradiol-stimulated CD-IGS rat at 60 mg/kg, po dosed daily for 3 days by gavage followed 15 mins later by 0.1 mg/kg, po ethynyl estradiol and measured 24 hrs after last dose by immature rat uterine wet weight assay; format: functional; method in brief: as §2
MCF7 [25] = assay: Antitumor activity against human MCF7 cells xenografted in nu/nu mouse model of tamoxifen-sensitive breast cancer xenograft implanted with 17beta-estradiol time release pellets assessed as reduction tumor volume at 60 mg/kg, po qd for 4 weeks; format: functional, organism-based
Rattus norvegicus [26] = assay: In-vivo agonist activity at ERalpha in CD-IGS rat assessed as increase in uterine wet weight at 60 mg/kg, po dosed daily for 3 days by gavage and measured 24 hrs after last dose by immature rat uterine wet weight assay; format: functional, organism-based; method in brief: as §4

Structure (SMILES): CC1=C(c2ccc(O)cc2)[C@H](c2ccc(OCCN3CCCCC3)cc2)Oc2cc(O)ccc21 [ACOLBIFENE]
- AUC [3]: 90 ng·h/mL

Structure (SMILES): CC1=C(c2ccccc2)C(c2ccc(OC[C@H](C)N3CC[C@@H](C)C3)cc2)Oc2ccc(O)cc21 (stereo partly drawn)
- IC50 (MCF7 [1]): 0.4 nM
- IC50 (Estrogen receptor [2]): 0.4 nM
- AUC [3]: 1000 ng·h/mL

Structure (SMILES): CC1=C(c2cccc(O)c2)C(c2ccc(OC[C@@H](C)N3CC[C@H](C)C3)cc2)Oc2ccc(O)cc21 (stereo partly drawn)
- IC50 (MCF7 [1]): 0.2 nM
- IC50 (Estrogen receptor [2]): 0.2 nM

Structure (SMILES): CC/C(=C(\c1ccccc1)c1ccc(OCCN(C)C)cc1)c1ccccc1 [TAMOXIFEN]
- Activity (MCF7 [23]): inactive
- inhibition (INH) (Rattus norvegicus [24]): 78%
- Activity (MCF7 [25]): Active
- Activity (Rattus norvegicus [26]): Active

Structure (SMILES): CC1=C(c2cccc(O)c2)C(c2ccc(OC[C@H](C)N3CCCCCC3)cc2)Oc2ccc(O)cc21 (stereo partly drawn)
- IC50 (MCF7 [1]): 0.2 nM
- IC50 (Estrogen receptor [2]): 0.2 nM

Structure (SMILES): CC1=C(c2cccc(F)c2)C(c2ccc(OC[C@H](C)N3CC[C@@H](C)C3)cc2)Oc2ccc(O)cc21 (stereo partly drawn)
- IC50 (MCF7 [1]): 1 nM
- IC50 (Estrogen receptor [2]): 0.5 nM
- AUC [3]: 350 ng·h/mL

Structure (SMILES): CC1=C(c2ccc(O)cc2)C(c2ccc(OC[C@H](C)N3CC[C@@H](C)C3)cc2)Oc2cc(O)ccc21 (stereo partly drawn)
- IC50 (MCF7 [1]): 0.2 nM
- IC50 (Estrogen receptor [2]): 0.3 nM
- AUC [3]: 120 ng·h/mL

Structure (SMILES): CC1=C(c2cccc(O)c2)C(c2ccc(OCCN3CC[C@H](C)C3)cc2)Oc2ccc(O)cc21 (stereo partly drawn)
- IC50 (MCF7 [1]): 0.3 nM
- IC50 (Estrogen receptor [2]): 0.2 nM

Structure (SMILES): CC1=C(c2ccc(F)cc2)C(c2ccc(OC[C@H](C)N3CC[C@@H](C)C3)cc2)Oc2ccc(O)cc21 (stereo partly drawn)
- inhibition (INH) (Rattus norvegicus [4]): 111%
- Cmax [5]: 280 ng/mL
- Cmax [6]: 170 ng/mL
- bioavailability [7]: 54%
- clearance [8]: 21 mL/min/kg
- Vd [9]: 11 L/kg
- Activity (MCF7 [11]): inactive
- clearance [12]: 30 mL/min/kg
- Activity (MCF7 [13]): Active
- Vd [14]: 12 L/kg
- AUC(0-inf) [15]: 2000 ng·h/mL
- half-life [16]: 5.2 h
- AUC(0-inf) [17]: 4500 ng·h/mL
- IC50 (Estrogen receptor [2]; mcf7): 0.4 nM
- half-life [18]: 7.4 h
- AUC at 672 h [21]: 36000 ng·h/mL
- AUC [3]: 2000 ng·h/mL
- bioavailability [22]: 35%

Structure (SMILES): CC1=C(c2cccc(S(C)(=O)=O)c2)C(c2ccc(OC[C@H](C)N3CC[C@@H](C)C3)cc2)Oc2ccc(O)cc21 (stereo partly drawn)
- IC50 (MCF7 [1]): 4.3 nM
- IC50 (Estrogen receptor [2]): 1.4 nM

Continued by falling IC50 (MCF7 [1]), values first:

- IC50 (MCF7 [1]): 0.2 nM
- IC50 (Estrogen receptor [2]): 0.3 nM
Structure (SMILES): CC1=C(c2cccc(O)c2)C(c2ccc(OC[C@@H](C)N3CC[C@@H](C)C3)cc2)Oc2ccc(O)cc21 (stereo partly drawn)

- IC50 (MCF7 [1]): 0.2 nM
- IC50 (Estrogen receptor [2]): 0.4 nM
Structure (SMILES): CC1=C(c2cccc(O)c2)C(c2ccc(OCCN3CC[C@@H](C)C3)cc2)Oc2ccc(O)cc21 (stereo partly drawn)

- IC50 (MCF7 [1]): 0.2 nM
- IC50 (Estrogen receptor [2]): 0.4 nM
Structure (SMILES): CC1=C(c2cccc(O)c2)C(c2ccc(OC[C@H](C)N3CCCC3)cc2)Oc2ccc(O)cc21 (stereo partly drawn)

- Cmax [5]: 140 ng/mL
- Cmax [6]: 100 ng/mL
- bioavailability [7]: 18%
- clearance [8]: 33 mL/min/kg
- Vd [9]: 6.2 L/kg
- IC50 (Estrogen receptor [10]): 5.1 nM
- clearance [12]: 38 mL/min/kg
- IC50 (MCF7 [1]): 0.2 nM
- Vd [14]: 8 L/kg
- AUC(0-inf) [15]: 590 ng·h/mL
- half-life [16]: 3.6 h
- AUC(0-inf) [17]: 930 ng·h/mL
- IC50 (Estrogen receptor [2]): 0.2 nM
- half-life [18]: 2.9 h
- AUC at 672 h [21]: 4600 ng·h/mL
- AUC [3]: 590 ng·h/mL
- bioavailability [22]: 13%
Structure (SMILES): CC1=C(c2cccc(O)c2)C(c2ccc(OC[C@H](C)N3CC[C@@H](C)C3)cc2)Oc2ccc(O)cc21 (stereo partly drawn)
- inhibition (INH) (Rattus norvegicus [4]): 99%
- Activity (MCF7 [11]): Active
- Activity (MCF7 [13]): Active
- Activity (Rattus norvegicus [19]): Active
- inhibition (INH) (Rattus norvegicus [20]): 111%

- IC50 (MCF7 [1]): 0.1 nM
- IC50 (Estrogen receptor [2]): 0.2 nM
Structure (SMILES): CC1=C(c2cccc(O)c2)C(c2ccc(OC[C@H](C)N3CCCCC3)cc2)Oc2ccc(O)cc21 (stereo partly drawn)

- IC50 (Estrogen receptor [10]): 2.8 nM
- IC50 (MCF7 [1]): 0.1 nM
- IC50 (Estrogen receptor [2]): 0.1 nM
Structure (SMILES): CC1=C(c2cccc(O)c2)[C@H](c2ccc(OC[C@H](C)N3CC[C@@H](C)C3)cc2)Oc2ccc(O)cc21
